Active and inactive are the calls of the source. The calls are words filed in the database; no cut-off is given here.
What was measured:
[1] = molecular target: T1, Cyclic GMP-AMP synthase (Homo sapiens, UniProt Q8N884); test: Inhibition of human cGAS (2 to 522 residues) expressed in Sf9 insect cells assessed as reduction in cGAMP level using ISD DNA as substrate in presence of ATP and GTP incubated for 1 hr followed by Cy5-labeled cGAMP addition measured after 1 hr by fluorescence polarization assay
Method in brief: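 Enzyme reaction uses 100 nM cGAS, 100 nM ISD DNA, 1 mM ATP and 0.3 mM GTP in Hepes/NaCl/Tween-20/MgCl2 buffer, pH 7.5, with compounds. Run 1 h at room temperature, then stopped with 50 mM EDTA. Fluorescence polarization read with 620 nm excitation.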

[2] = system: THP-1; test: Cytotoxicity against human THP1 cells assessed as reduction in cell viability by CellTiterGlo assay; format: cell-based
[3] = molecular target: T1, Cyclic GMP-AMP synthase; test: Inhibition of cGAS in human THP1 cells assessed as reduction in salmon sperm dsDNA-induced IFN-beta expression preincubated for 1 hr followed by dsDNA stimulation for 12 hrs by luciferase reporter gene assay; format: cell-based

T1 sequence (Q8N884 whole entry, the tested form may be a part): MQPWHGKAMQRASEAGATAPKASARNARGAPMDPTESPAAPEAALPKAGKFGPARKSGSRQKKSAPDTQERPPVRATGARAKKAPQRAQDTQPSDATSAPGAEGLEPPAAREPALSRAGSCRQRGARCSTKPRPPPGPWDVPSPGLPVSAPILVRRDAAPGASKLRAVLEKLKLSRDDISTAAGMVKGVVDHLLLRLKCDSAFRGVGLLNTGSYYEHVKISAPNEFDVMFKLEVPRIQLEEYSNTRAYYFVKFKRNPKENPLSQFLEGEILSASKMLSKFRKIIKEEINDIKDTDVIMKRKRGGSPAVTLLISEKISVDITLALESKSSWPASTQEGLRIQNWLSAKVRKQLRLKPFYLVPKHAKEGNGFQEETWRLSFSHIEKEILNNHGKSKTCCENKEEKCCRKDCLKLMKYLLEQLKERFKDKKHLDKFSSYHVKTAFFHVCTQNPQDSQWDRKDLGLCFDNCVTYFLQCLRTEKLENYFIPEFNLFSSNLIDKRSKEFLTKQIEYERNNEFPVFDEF

| SMILES | IC50 [1] [µM] | inhibition [3] | Activity [2] |
| --- | --- | --- | --- |
| Oc1cc(-c2ccccc2)nc2nnnn12 | 78 | – | – |
| O=C(N[C@H]1CCCC[C@H]1C(=O)O)c1cnn2c(O)cc(-c3ccccc3)nc12 | – | – | Non-Toxic |
| O=C(NCCCNc1nc(Nc2cccc(NC(=O)N3CCCC3)c2)ncc1I)c1cccs1 [BX-795] | – | – | Non-Toxic |

Now from value to compound, other results behind:

| IC50 [1] [µM] | inhibition [3] | SMILES | Activity [2] |
| --- | --- | --- | --- |
| – | inactive | O=C(NCCO)c1cnn2c(O)cc(-c3ccccc3)nc12 | Non-Toxic |
| – | inactive | C[C@@H](CO)NC(=O)c1cnn2c(O)cc(-c3ccccc3)nc12 | Non-Toxic |
| – | inactive | O=C(O)CNC(=O)c1cnn2c(O)cc(-c3ccccc3)nc12 | Non-Toxic |

From ChEMBL document CHEMBL4028860 (PLoS One, 2017)
